According to ChEMBL document CHEMBL3797076, “5-HT2 receptor affinity, docking studies and pharmacological evaluation of a series of 1,3-disubstituted thiourea derivatives” (Eur J Med Chem, 2016):
The source made the active and inactive calls. No cut-off for these calls is given here.

Key:
Mus musculus [1] = assay: Antinociceptive activity in Albino Swiss mouse assessed as inhibition of acetic acid-induced writhing response at 0.05 ED50, ip administered 60 mins prior to test measured for 10 mins in presence of opioid receptor antagonist naloxone; type: functional, organism-based
Mus musculus [2] = assay: Inhibition of amphetamine-induced hyperlocomotion in Albino Swiss mouse at 0.1 ED50, ip administered 60 mins prior to test measured for 30 mins by photoresistor actometer analysis; type: functional
Method in brief: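 Single male Albino Swiss mice; compound i.p. 60 min and amphetamine 5 mg/kg s.c. 30 min before test. Photoresistor actometers (circular cage, two light beams) counted beam crossings over 30 min; mean ± SEM, Dunnett's test vs control.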

[3] = target: 5-hydroxytryptamine receptor 2A (Rattus norvegicus, UniProt P14842); assay: Displacement of [3H]ketanserin from 5HT2A receptor in Sprague-Dawley rat brain cortex incubated for 15 mins
5-hydroxytryptamine receptor 2A, sequence (P14842 whole entry): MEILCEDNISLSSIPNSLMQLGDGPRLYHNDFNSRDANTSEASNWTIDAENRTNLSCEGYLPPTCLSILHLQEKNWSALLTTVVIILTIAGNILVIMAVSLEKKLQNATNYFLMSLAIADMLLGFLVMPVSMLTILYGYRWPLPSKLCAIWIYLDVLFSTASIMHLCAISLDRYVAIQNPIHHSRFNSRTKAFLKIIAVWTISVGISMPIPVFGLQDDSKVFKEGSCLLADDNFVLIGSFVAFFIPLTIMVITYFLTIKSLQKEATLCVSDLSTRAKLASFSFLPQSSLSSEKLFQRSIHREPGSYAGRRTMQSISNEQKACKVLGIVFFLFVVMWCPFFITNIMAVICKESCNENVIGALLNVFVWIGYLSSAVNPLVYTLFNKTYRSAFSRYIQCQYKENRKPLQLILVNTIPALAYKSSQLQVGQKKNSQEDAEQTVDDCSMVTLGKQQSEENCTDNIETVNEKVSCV
Method in brief: (§1)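 Rat frontal cortex homogenized in 50 mM Tris-HCl, 0.5 mM EDTA, 10 mM MgCl2, pH 7.4, washed, resuspended with 0.1% ascorbate and pargyline. Triplicates: 5-HT2A used 0.4 nM [3H]ketanserin, cinanserin for nonspecific binding; 5-HT2C used 1 nM [3H]mesulergine, mianserin nonspecific, 100 nM spiperone added. 15 min at 37 C, glass-fiber filtration.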

Mus musculus [4] = assay: Antinociceptive activity in Albino Swiss mouse assessed as inhibition of acetic acid-induced writhing response at 0.1 ED50, ip administered 60 mins prior to test measured for 10 mins; type: functional, organism-based
Method in brief: (§2)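 Male Albino Swiss mice, i.p. dosing in 0.5% methylcellulose 60 min beforehand; 0.6% acetic acid injected i.p., writhing episodes counted for 10 min beginning 5 min after acid. Mean ± SEM; one-way ANOVA with Dunnett's test vs control.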

Mus musculus [5] = assay: Anticonvulsant activity in Albino Swiss mouse assessed as protection against pentetrazol-induced clonic seizure at 0.05 ED50, ip administered 60 mins prior to test relative to untreated control; type: functional, organism-based
Method in brief: (§3)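 Male Albino Swiss mice (18-30 g); compound given i.p. as suspension in 0.5% methylcellulose 60 min before test; pentylenetetrazole 110 mg/kg s.c. Scored as number of mice with clonic seizures, tonic convulsions and deaths per animals tested; Fisher's exact test vs solvent control.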

Mus musculus [6] = assay: Neurotoxicity in Albino Swiss mouse assessed as induction of myorelaxation at 0.0125 to 0.1 ED50, ip after 60 mins by rotarod test; type: toxicity, organism-based; conditions: in vivo, 1 h
Mus musculus [7] = assay: Neurotoxicity in Albino Swiss mouse assessed as induction of myorelaxation at 0.0125 to 0.1 ED50, ip after 60 mins by chimney test; type: toxicity, organism-based; conditions: in vivo, 1 h
Mus musculus [8] = assay: Inhibition of 5-HTP-induced head twitch response in Albino Swiss mouse at 0.1 ED50, ip administered 60 mins before 5-HTP injection relative to untreated control; type: functional
Method in brief: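 Male Albino Swiss mice given compound i.p. (0.1 ED50, 0.5% methylcellulose) 60 min before the test; L-5-HTP 230 mg/kg i.p. injected immediately before. Head twitches counted; mean ± SEM, Dunnett's test vs control.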

Mus musculus [9] = assay: Effect on body temperature in Albino Swiss mouse at 0.1 ED50, ip administered 60 mins before test measured 30 to 180 mins post dose; type: functional, organism-based
Method in brief: (§4)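 Normothermic male Albino Swiss mice; rectal temperature by thermistor thermometer. Baseline taken as mean of readings at 60 and 30 min before dosing; i.p. dose (0.1 ED50, 0.5% methylcellulose vehicle) then readings at 30, 60, 90, 120 min (to 180 min for some). Change = final minus initial; Bonferroni post hoc test.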

Mus musculus [10] = assay: Antinociceptive activity in Albino Swiss mouse assessed as inhibition of acetic acid-induced writhing response at 0.025 to 0.05 ED50, ip administered 60 mins prior to test measured for 10 mins; type: functional, organism-based; method in brief: as §2
Mus musculus [11] = assay: Neurotoxicity in Albino Swiss mouse assessed as impairment in motor coordination at 0.0125 to 0.1 ED50, ip after 60 mins by chimney test; type: toxicity, organism-based; conditions: in vivo, 1 h
Mus musculus [12] = assay: Toxicity in ip dosed Albino Swiss mouse assessed as loss of righting reflex administered 60 mins before test measured up to 48 hrs; type: organism-based; conditions: in vivo
Method in brief: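 Acute toxicity in male Albino Swiss mice by Litchfield-Wilcoxon method: ED50 for loss of righting reflex after i.p. dosing, observed at 15, 30, 60, 180 min and 24, 48 h.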

Mus musculus [13] = assay: Neurotoxicity in Albino Swiss mouse assessed as impairment in motor coordination at 0.0125 to 0.1 ED50, ip after 60 mins by rotarod test; type: toxicity, organism-based; conditions: in vivo, 1 h
[14] = target: T1, 5-hydroxytryptamine receptor 2C (Rattus norvegicus, UniProt P08909); assay: Displacement of [3H]mesulergine from 5HT2C receptor in Sprague-Dawley rat brain cortex incubated for 15 mins; method in brief: as §1
T1 sequence (P08909 whole entry): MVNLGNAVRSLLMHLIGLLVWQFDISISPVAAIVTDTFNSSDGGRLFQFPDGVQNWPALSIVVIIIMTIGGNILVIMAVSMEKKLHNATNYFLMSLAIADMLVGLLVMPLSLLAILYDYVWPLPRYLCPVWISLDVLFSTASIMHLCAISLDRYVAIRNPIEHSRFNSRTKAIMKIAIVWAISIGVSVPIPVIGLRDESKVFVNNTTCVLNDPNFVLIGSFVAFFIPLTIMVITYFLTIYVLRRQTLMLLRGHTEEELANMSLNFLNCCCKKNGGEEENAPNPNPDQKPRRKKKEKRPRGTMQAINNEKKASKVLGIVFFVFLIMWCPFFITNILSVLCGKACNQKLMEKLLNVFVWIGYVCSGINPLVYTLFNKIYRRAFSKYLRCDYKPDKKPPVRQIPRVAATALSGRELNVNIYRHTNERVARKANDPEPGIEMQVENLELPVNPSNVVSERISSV

Mus musculus [15] = assay: Protection against pentetrazol-induced mortality in Albino Swiss mouse at 0.1 ED50, ip administered 60 mins prior to test relative to untreated control; type: functional
Method in brief: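 Male Albino Swiss mice (18–30 g). Compound given i.p. as suspension in 0.5% methylcellulose (10 mL/kg), 60 min before test; controls got vehicle. Dose expressed as fraction of ED50 (loss of righting reflex within 48 h). Convulsions induced by pentylenetetrazole 110 mg/kg s.c.; dead animals counted per group (n=10; control n=16). Significance vs control by Fisher's exact test.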

Mus musculus [16] = assay: Toxicity in Albino Swiss mouse assessed as inhibition of spontaneous locomotor activity at 0.1 ED50, ip administered 60 mins before test measured for 30 mins by photoresistor actometer analysis; type: organism-based; conditions: in vivo, 0.5 h
Method in brief: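 Spontaneous locomotion of single male Albino Swiss mice recorded in two-beam photoresistor actometers as beam crossings for 30 min, beginning 60 min after i.p. compound (suspension in 0.5% methylcellulose).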

Mus musculus [17] = assay: Anticonvulsant activity in Albino Swiss mouse assessed as protection against pentetrazol-induced tonic seizure at 0.1 ED50, ip administered 60 mins prior to test relative to untreated control; type: functional; method in brief: as §3
Mus musculus [18] = assay: Antinociceptive activity in Albino Swiss mouse assessed as inhibition of acetic acid-induced writhing response at 0.1 ED50, ip administered 60 mins prior to test measured for 10 mins in presence of opioid receptor antagonist naloxone; type: functional, organism-based
Mus musculus [19] = assay: Increase in body temperature in Albino Swiss mouse at 0.1 ED50, ip administered 60 mins before test measured 30 to 180 mins post dose; type: functional, organism-based; method in brief: as §4
Mus musculus [20] = assay: Inhibition of (+/-)DOI-induced head twitch response in Albino Swiss mouse at 28.6 mg/kg, ip administered 60 mins before (+/-)DOI injection measured for 20 mins relative to untreated control; type: functional
Method in brief: (§5)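 Male Albino Swiss mice; compounds suspended in 0.5% methylcellulose, injected i.p. 60 min before (±)DOI 2.5 mg/kg i.p.; head twitches counted over 20 min. Mean ± SEM, percent reduction versus DOI-treated group; one-way ANOVA with Bonferroni post hoc test.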

Mus musculus [21] = assay: Anticonvulsant activity in Albino Swiss mouse assessed as protection against pentetrazol-induced clonic seizure at 0.1 ED50, ip administered 60 mins prior to test relative to untreated control; type: functional; method in brief: as §3
Mus musculus [22] = assay: Inhibition of (+/-)DOI-induced head twitch response in ip dosed Albino Swiss mouse administered 60 mins before (+/-)DOI injection measured for 20 mins; type: functional, organism-based; method in brief: as §5
Mus musculus [23] = assay: Decrease in body temperature in Albino Swiss mouse at 0.1 ED50, ip administered 60 mins before test measured 30 to 120 mins post dose; type: functional, organism-based; method in brief: as §4

Row | Ki [3] | Ki [14] | SMILES | inhibition (Mus musculus [1]) | inhibition (INH) (Mus musculus [2]) | inhibition (Mus musculus [4]) | Activity (Mus musculus [6]) | Activity (Mus musculus [7]) | inhibition (Mus musculus [8]) | inhibition (Mus musculus [10]) | Activity (Mus musculus [11]) | ED50 (Mus musculus [12]) | Activity (Mus musculus [13]) | Activity (Mus musculus [16]) | inhibition (INH) (Mus musculus [8]) | Activity (Mus musculus [21]) | further results
1 | > 10 µM | > 10 µM | FC(F)(F)c1cccc(NC(=S)Nc2ccccc2Cl)c1 |  |  | Active | Non-toxic | Non-toxic |  |  | Non-toxic | 2000 mg/kg | Non-toxic | Toxic | 72.4% |  | inhibition (Mus musculus [18]): Active
2 | > 10 µM | > 10 µM | O=[N+]([O-])c1cc(NC(=S)Nc2ccccc2Cl)ccc1Cl |  |  |  |  |  |  |  |  |  |  | Non-toxic |  |  | 
3 | 4.3e-05 µM | > 10 µM | Fc1ccc(NC(=S)Nc2cccc(C(F)(F)F)c2)cc1Cl |  | 47.3% |  | Non-toxic | Non-toxic | inactive |  | Non-toxic | 286.2 mg/kg | Non-toxic | Non-toxic |  | inactive | Activity (Mus musculus [19]): Active; inhibition in vivo at 28.6 mg/kg (Mus musculus [20]): 51.6%; inhibition (Mus musculus [22]): Dose-dependent effect
4 | > 10 µM | > 10 µM | O=C(NC(=S)Nc1ccc(Cl)c([N+](=O)[O-])c1)c1ccccc1 |  |  |  |  |  |  |  |  |  |  | Non-toxic |  |  | 
5 | > 10 µM | > 10 µM | CC(NC(=S)Nc1ccc(Cl)c([N+](=O)[O-])c1)c1ccccc1 (stereo not drawn) | Active |  | Active | Non-toxic | Non-toxic |  | Active | Non-toxic | 1031.3 mg/kg | Non-toxic | Non-toxic | 89% | inactive | inhibition (Mus musculus [2]): inactive; Activity (Mus musculus [23]): Active

Row | SMILES | Ki [3] | Ki [14] | inhibition (Mus musculus [1]) | inhibition (INH) (Mus musculus [2]) | inhibition (Mus musculus [4]) | Activity (Mus musculus [6]) | Activity (Mus musculus [7]) | inhibition (Mus musculus [8]) | inhibition (Mus musculus [10]) | Activity (Mus musculus [11]) | ED50 (Mus musculus [12]) | Activity (Mus musculus [13]) | Activity (Mus musculus [16]) | inhibition (INH) (Mus musculus [8]) | Activity (Mus musculus [21]) | further results
6 | FC(F)(F)c1cccc(NC(=S)NCCc2ccccc2)c1 | > 10 µM | > 10 µM | Active | 42.48% | Active | Non-toxic | Non-toxic | inactive | Active | Non-toxic | 709.6 mg/kg | Non-toxic | Non-toxic |  |  | Activity (Mus musculus [5]): inactive; Activity (Mus musculus [9]): inactive; Activity (Mus musculus [15]): 48.33%; Activity (Mus musculus [17]): 46.66%
